Results from different studies.
Protocols differ between the studies behind these lines.
RPS6KA1: Ribosomal protein S6 kinase alpha-1 (RPS6KA1, Homo sapiens, UniProt Q15418)
RPS6KA1 N-terminal kinase domain: Ribosomal protein S6 kinase alpha-1, N-terminal kinase domain (RPS6KA1, Homo sapiens, UniProt Q15418)
RPS6KA1 C-terminal kinase domain: Ribosomal protein S6 kinase alpha-1, C-terminal kinase domain (RPS6KA1, Homo sapiens, UniProt Q15418)

| Compound | target | test | conditions | endpoint | value |
| --- | --- | --- | --- | --- | --- |
| CC(C)c1ccc(NC(=O)c2cccs2)c(-c2nc3ccccc3[nH]c2=O)c1 | RPS6KA1 | enzyme activity, inhibitor | 1 µM | activity vs control | 96% |
| C[C@@H]1CCN(c2nccc(-c3cnn4ncccc34)n2)C1 | RPS6KA1 N-terminal kinase domain | binding, competition with immobilised ligand | 1 µM | remaining binding | 100% |
| COc1cc(Nc2cnc(C#N)c(O[C@H](C)CN(C)C)n2)ncc1-c1cnn(C)c1 | RPS6KA1 | enzyme activity, inhibitor, radiometric | 10 µM | remaining activity | 14% |
| CCOc1cc(-c2nncn2C)ccc1Nc1ncc2cc(C)nc(NCC(C)(C)C)c2n1 | RPS6KA1 | enzyme activity, inhibitor, FRET | 1 µM | inhibition | < 15% |
| CC(=O)c1c(NS(C)(=O)=O)c2cc(-c3ccc(Cl)cc3)c(-c3ccc(Cl)cc3Cl)nc2n(C)c1=O | RPS6KA1 N-terminal kinase domain | cell-free assay, competition with immobilised ligand | 1 µM | remaining binding | 93% |
| Cc1cc(NC(=O)c2cccc3cc(-c4cccc5[nH]nc(N)c45)ccc23)ccc1F | RPS6KA1 | enzyme activity, inhibitor | 0.1 µM | activity vs control | 115% |
| CCCOc1ccc(OC)c(F)c1C(=O)c1ccc(C(=O)N[C@@H]2CNC[C@H]2NC(=O)c2ccc3[nH]ncc3c2)cc1 | RPS6KA1 | enzyme activity, inhibitor | 10 µM | remaining activity | 29% |
| Cc1ccc(Nc2nccc(N(C)c3ccc4c(C)n(C)nc4c3)n2)cc1S(N)(=O)=O | RPS6KA1 | enzyme activity, inhibitor | 0.5 µM | remaining activity | 92.8% |
| N#CC1(c2ccccn2)CCN(Cc2cc(C(=O)N3CCCC3)c(=O)n3ccccc23)CC1 | RPS6KA1 N-terminal kinase domain | cell-free assay, competition with immobilised ligand | 1 µM | remaining binding | 100% |
| Cc1ccc(NC(=O)c2ccc(C)c(C(F)(F)F)c2)cc1C#Cc1nn(C2CCC(O)CC2)c2ncnc(N)c12 (stereo not shown) | RPS6KA1 | cell-free assay | 10 µM | remaining signal | 11% |
| CC/C(=N\NC(=O)C(C)Nc1ccccc1)c1ccc(O)c(C)c1O (stereo not shown) | RPS6KA1 | enzyme activity, inhibitor | 0.1 µM | inhibition | 36.6% |
| CNC(=O)c1ccc(Nc2ncc(C(F)(F)F)c(NCc3nccnc3N(C)S(C)(=O)=O)n2)cc1 | RPS6KA1 C-terminal kinase domain | cell-free assay, competition with immobilised ligand | 0.1 µM | remaining binding | 71% |
| c1ccc(CNc2nc(N3CCOc4ccccc43)nc3c2CCCC3)cc1 | RPS6KA1 C-terminal kinase domain | target engagement in cells, inhibitor, chemoproteomics | 20 mM | inhibition | -6.9% |
| COc1cc2c(Nc3ccc(Br)cc3F)ncnc2cc1OCC1CCN(C)CC1 | RPS6KA1 | cell-free assay | 0.5 µM | remaining signal | 102% |
| Cc1c[nH]c2nccc(Oc3c(F)cc(Nc4cc(Cl)nc(N)n4)cc3F)c12 | RPS6KA1 N-terminal kinase domain | cell-free assay, competition with immobilised ligand | 0.1 µM | remaining binding | 91% |
| CC(C)(C)c1nc(-c2cccc(NS(=O)(=O)c3c(F)cccc3F)c2F)c(-c2ccnc(N)n2)s1 | RPS6KA1 | enzyme activity, inhibitor, radiometric | 1 µM | remaining activity | 90% |
| Nc1nc(Nc2ccc(S(N)(=O)=O)cc2)nn1C(=O)c1c(F)cccc1F | RPS6KA1 | cell-free assay | 0.5 µM | remaining signal | 42.1% |
| CO[C@H]1CC[C@H](CNc2ccc(S(=O)(=O)NC(=O)c3ccc(N4CCN(CC5=C(c6ccc(Cl)cc6)CC(C)(C)CC5)CC4)cc3Oc3cnc4[nH]ccc4c3)cc2[N+](=O)[O-])CC1 | RPS6KA1 C-terminal kinase domain | cell-free assay, competition with immobilised ligand | 1 µM | remaining binding | 73% |
| Cc1cnn2ncc(-c3ccnc(N(C)C)n3)c2c1 | RPS6KA1 C-terminal kinase domain | binding, competition with immobilised ligand | 1 µM | remaining binding | 64% |
| O=C(Nc1cnc(Oc2ccc(F)cc2)nc1)N1CCc2ncccc2[C@@H]1c1ccc(F)cc1 | RPS6KA1 N-terminal kinase domain | cell-free assay, competition with immobilised ligand | 1 µM | remaining binding | 71% |
| Nc1ncnc2occ(-c3ccc(NC(=O)Nc4cc(C(F)(F)F)ccc4F)cc3)c12 | RPS6KA1 C-terminal kinase domain | cell-free assay, inhibitor | 20 µM | remaining signal | 20% |
| CNC(=O)c1cc(Oc2ccc(NC(=O)Nc3ccc(Cl)c(C(F)(F)F)c3)cc2)ccn1 | RPS6KA1 | enzyme activity, inhibitor | 10 µM | inhibition | 25% |
